# Tests used:
# [1] = target: Glutamate receptor 2 (Homo sapiens, UniProt P42262); assay: Binding affinity to GluA2 receptor (unknown origin)
# [2] = target: Glutamate receptor ionotropic, kainate 1 (Homo sapiens, UniProt P39086); assay: Binding affinity to GluK1 receptor (unknown origin)
# [3] = Cmax in Fischer rat at 30 mg/kg, po; type: ADME, organism-based; design: dose 30 mg/kg, route oral; settings: in vivo
# Procedure, shortened: (§1)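 Fischer rats; amino acid dosed orally as diethyl ester hydrochloride salt, 30 mg/kg (one entry at 10 mg/kg), three rats per time point. Amino acid plasma levels measured: AUC 0 to infinity, Cmax as maximum observed concentration, Tmax as time at Cmax. %F is amino acid exposure after oral ester dosing relative to the amino acid given iv.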
# [4] = tested on: Rattus norvegicus; assay: Analgesic activity in rat assessed as reversal of formalin-induced pain at 100 mg/kg, po; type: functional
# Procedure, shortened: (§2)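 Rat formalin pain model; amino acid given p.o. as diethyl ester hydrochloride salt at 30 mg/kg (one entry at 100 mg/kg), N = 8–9; vehicle controls N = 8–12. Read-out is % reversal of formalin-induced pain.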
# [5] = Tmax in Fischer rat at 30 mg/kg, po; type: ADME, organism-based; design: dose 30 mg/kg, route oral; settings: in vivo; procedure, shortened: as §1
# [6] = AUC (0 to infinity) in Fischer rat at 30 mg/kg, po; type: ADME, organism-based; design: time infinity, dose 30 mg/kg, route oral; settings: plasma; procedure, shortened: as §1
# [7] = tested on: Rattus norvegicus; assay: Neurotoxicity in po dosed rat assessed as sedative effect by rotorod test; type: toxicity, organism-based; settings: in vivo
# Procedure, shortened: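 Rotorod test in rats for sedative or ataxic effects; amino acid given p.o. as diethyl ester hydrochloride salt at several doses, N = 8, vehicle controls N = 8; minimal effective dose (MED) reported.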
# [8] = tested on: Rattus norvegicus; assay: Antihyperalgesic activity against carrageenan-induced thermal hyperalgesia in po dosed rat; type: functional; settings: read-out: MED
# Procedure, shortened: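 Rat carrageenan-induced thermal hyperalgesia; amino acid given p.o. as diethyl ester hydrochloride salt at several doses, N = 6 per group; vehicle controls N = 6. Reported as minimal effective dose (MED).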
# [9] = Oral bioavailability in Fischer rat at 30 mg/kg; type: ADME, organism-based; settings: in vivo; procedure, shortened: as §1
# [10] = tested on: Rattus norvegicus; assay: Analgesic activity in rat assessed as reversal of formalin-induced pain at 30 mg/kg, po; type: functional; procedure, shortened: as §2
# [11] = AUC (0 to infinity) in Fischer rat at 10 mg/kg, po; type: ADME, organism-based; design: time infinity, dose 10 mg/kg, route oral; settings: plasma; procedure, shortened: as §1
# [12] = Oral bioavailability in Fischer rat at 10 mg/kg; type: ADME, organism-based; settings: in vivo; procedure, shortened: as §1
# [13] = Cmax in Fischer rat at 10 mg/kg, po; type: ADME, organism-based; design: dose 10 mg/kg, route oral; settings: in vivo; procedure, shortened: as §1
# [14] = Tmax in Fischer rat at 10 mg/kg, po; type: ADME, organism-based; design: dose 10 mg/kg, route oral; settings: in vivo; procedure, shortened: as §1
# Chain of Glutamate receptor ionotropic, kainate 1 (P39086 whole entry): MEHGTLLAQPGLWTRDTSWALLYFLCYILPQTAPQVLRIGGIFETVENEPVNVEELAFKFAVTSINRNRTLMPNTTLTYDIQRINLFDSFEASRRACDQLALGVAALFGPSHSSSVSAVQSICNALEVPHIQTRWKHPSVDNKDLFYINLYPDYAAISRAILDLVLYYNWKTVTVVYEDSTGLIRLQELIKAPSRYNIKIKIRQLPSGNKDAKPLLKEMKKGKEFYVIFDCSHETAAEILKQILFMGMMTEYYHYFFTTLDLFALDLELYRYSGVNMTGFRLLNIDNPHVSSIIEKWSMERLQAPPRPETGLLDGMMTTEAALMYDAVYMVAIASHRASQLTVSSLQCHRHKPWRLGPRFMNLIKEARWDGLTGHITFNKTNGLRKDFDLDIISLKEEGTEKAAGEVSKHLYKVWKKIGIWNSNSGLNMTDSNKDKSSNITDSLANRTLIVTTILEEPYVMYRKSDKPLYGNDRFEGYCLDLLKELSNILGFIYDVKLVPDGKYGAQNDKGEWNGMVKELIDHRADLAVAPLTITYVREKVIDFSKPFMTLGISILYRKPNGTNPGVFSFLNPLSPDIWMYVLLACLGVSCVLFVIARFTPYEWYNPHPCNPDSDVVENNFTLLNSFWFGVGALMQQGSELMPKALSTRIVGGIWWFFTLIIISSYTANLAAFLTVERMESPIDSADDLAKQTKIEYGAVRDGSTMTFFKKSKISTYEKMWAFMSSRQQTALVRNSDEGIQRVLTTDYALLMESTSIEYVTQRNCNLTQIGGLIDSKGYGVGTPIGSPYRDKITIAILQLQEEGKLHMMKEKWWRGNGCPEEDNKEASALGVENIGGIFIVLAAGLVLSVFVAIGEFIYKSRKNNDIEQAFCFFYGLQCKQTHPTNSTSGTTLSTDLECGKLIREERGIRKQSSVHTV
# Chain of Glutamate receptor 2 (P42262 whole entry): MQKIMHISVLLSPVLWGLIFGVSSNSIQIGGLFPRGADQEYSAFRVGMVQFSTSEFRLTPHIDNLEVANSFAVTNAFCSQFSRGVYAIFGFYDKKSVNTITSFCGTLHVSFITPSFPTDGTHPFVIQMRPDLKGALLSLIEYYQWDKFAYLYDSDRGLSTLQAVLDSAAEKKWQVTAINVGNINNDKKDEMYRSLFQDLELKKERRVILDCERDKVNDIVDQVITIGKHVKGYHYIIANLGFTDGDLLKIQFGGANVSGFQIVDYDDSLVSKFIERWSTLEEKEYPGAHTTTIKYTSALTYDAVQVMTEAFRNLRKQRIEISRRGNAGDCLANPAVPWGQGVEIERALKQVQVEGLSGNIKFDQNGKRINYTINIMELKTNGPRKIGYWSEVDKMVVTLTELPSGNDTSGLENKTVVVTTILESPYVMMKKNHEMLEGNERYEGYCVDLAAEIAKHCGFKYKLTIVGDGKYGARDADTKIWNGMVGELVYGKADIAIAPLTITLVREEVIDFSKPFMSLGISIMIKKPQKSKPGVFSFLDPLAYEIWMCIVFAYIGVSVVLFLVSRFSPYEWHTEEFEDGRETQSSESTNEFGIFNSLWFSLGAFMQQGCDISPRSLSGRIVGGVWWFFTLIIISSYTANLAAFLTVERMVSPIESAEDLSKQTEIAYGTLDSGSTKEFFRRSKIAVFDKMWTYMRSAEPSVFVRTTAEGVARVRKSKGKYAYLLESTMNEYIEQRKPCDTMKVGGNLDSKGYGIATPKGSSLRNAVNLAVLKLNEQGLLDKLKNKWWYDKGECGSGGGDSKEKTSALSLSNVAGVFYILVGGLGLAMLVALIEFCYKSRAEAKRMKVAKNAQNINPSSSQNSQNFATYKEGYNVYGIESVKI
SMILES,Ki [1] [µM],Ki [2] [µM],other results
Cc1cccc(C(=O)O)c1O[C@H]1CC[C@H]2CN[C@H](C(=O)O)C[C@H]2C1,818,228,–
CCOC(=O)c1ccccc1S[C@H]1CC[C@H]2CN[C@H](C(=O)OCC)C[C@H]2C1.Cl,–,–,Cmax [3]: 2980 ng/mL; Activity [4]: 49.4%; Tmax [5]: 30 min; AUC(0-inf) [6]: 7530 ng·h/mL; MED [7]: > 100 mg/kg; minimal effective dose [8]: 10 mg/kg; bioavailability [9]: 38.8%
CCOC(=O)c1ccccc1O[C@H]1CC[C@H]2CN[C@H](C(=O)OCC)C[C@H]2C1.Cl,–,–,Cmax [3]: 9200 ng/mL; Tmax [5]: 30 min; Activity [10]: 21.8%; AUC(0-inf) [6]: 24700 ng·h/mL; MED [7]: > 30 mg/kg; minimal effective dose [8]: 10 mg/kg; bioavailability [9]: 75.3%
O=C(O)c1ccc(N[C@H]2CC[C@H]3CN[C@H](C(=O)O)C[C@H]3C2)cc1,1420,–,–
O=C(O)c1cc(Cl)ccc1O[C@H]1CC[C@H]2CN[C@H](C(=O)O)C[C@H]2C1,19,1.5,–
Cc1ccc(O[C@H]2CC[C@H]3CN[C@H](C(=O)O)C[C@H]3C2)c(C(=O)O)c1,107,9.9,–
CCOC(=O)c1ccc(Cl)cc1O[C@H]1CC[C@H]2CN[C@H](C(=O)OCC)C[C@H]2C1.Cl,–,–,Cmax [3]: 6450 ng/mL; Tmax [5]: 30 min; Activity [10]: 14.9%; AUC(0-inf) [6]: 9190 ng·h/mL; MED [7]: > 30 mg/kg; minimal effective dose [8]: > 10 mg/kg; bioavailability [9]: 32.9%
CCOC(=O)c1ccc(C[C@H]2CC[C@H]3CN[C@H](C(=O)OCC)C[C@H]3C2)cc1.Cl,–,–,Activity [10]: 13.4%; MED [7]: > 30 mg/kg; minimal effective dose [8]: 10 mg/kg
O=C(O)c1cc(Cl)ccc1S[C@H]1CC[C@H]2CN[C@H](C(=O)O)C[C@H]2C1,42,3.7,–
O=C(O)c1cc(Cl)ccc1N[C@H]1CC[C@H]2CN[C@H](C(=O)O)C[C@H]2C1,3.3,3.6,–
O=C(O)c1cccc(O[C@H]2CC[C@H]3CN[C@H](C(=O)O)C[C@H]3C2)c1,44,6,–
O=C(O)c1cccc(C[C@H]2CC[C@H]3CN[C@H](C(=O)O)C[C@H]3C2)c1,149,16,–
O=C(O)c1cccc(S[C@H]2CC[C@H]3CN[C@H](C(=O)O)C[C@H]3C2)c1,9,–,–
O=C(O)c1cc(-c2ccccc2)ccc1O[C@H]1CC[C@H]2CN[C@H](C(=O)O)C[C@H]2C1,172,11,–
O=C(O)c1ccccc1N[C@H]1CC[C@H]2CN[C@H](C(=O)O)C[C@H]2C1,77,–,–
CCOC(=O)c1ccc(-c2ccccc2)cc1O[C@H]1CC[C@H]2CN[C@H](C(=O)OCC)C[C@H]2C1.Cl,–,–,Cmax [3]: 2700 ng/mL; Tmax [5]: 60 min; AUC(0-inf) [6]: 7230 ng·h/mL; bioavailability [9]: 22.2%
O=C(O)c1ccc(O[C@H]2CC[C@H]3CN[C@H](C(=O)O)C[C@H]3C2)cc1,913,267,–
COc1ccc(O[C@H]2CC[C@H]3CN[C@H](C(=O)O)C[C@H]3C2)c(C(=O)O)c1,87,19,–
O=C(O)c1ccccc1O[C@H]1CC[C@H]2CN[C@H](C(=O)O)C[C@H]2C1,70,2.3,–
O=C(O)c1ccc(S[C@H]2CC[C@H]3CN[C@H](C(=O)O)C[C@H]3C2)cc1,418,19,–

# Further lines, with some results ahead:
Ki [1] [µM],Ki [2] [µM],SMILES,other results
93,9.7,O=C(O)c1c(F)cccc1O[C@H]1CC[C@H]2CN[C@H](C(=O)O)C[C@H]2C1,–
89,5.9,Cc1ccc(C(=O)O)c(O[C@H]2CC[C@H]3CN[C@H](C(=O)O)C[C@H]3C2)c1,–
238,8,O=C(O)c1cccc(N[C@H]2CC[C@H]3CN[C@H](C(=O)O)C[C@H]3C2)c1,–
553,–,Cl.O=C(O)c1ccc(C[C@H]2CC[C@H]3CN[C@H](C(=O)O)C[C@H]3C2)cc1,AUC(0-inf) [11]: 1510 ng·h/mL; bioavailability [12]: 62.5%; Cmax [13]: 539 ng/mL; Tmax [14]: 1 h
22,1.3,O=C(O)c1ccc(Cl)cc1S[C@H]1CC[C@H]2CN[C@H](C(=O)O)C[C@H]2C1,–
151,2.1,O=C(O)c1ccc(Cl)cc1O[C@H]1CC[C@H]2CN[C@H](C(=O)O)C[C@H]2C1,–
15,0.8,O=C(O)c1ccccc1S[C@H]1CC[C@H]2CN[C@H](C(=O)O)C[C@H]2C1,–
1470,316,O=C(O)c1cccc(Cl)c1O[C@H]1CC[C@H]2CN[C@H](C(=O)O)C[C@H]2C1,–
29600,67,O=C(O)c1ccccc1C[C@H]1CC[C@H]2CN[C@H](C(=O)O)C[C@H]2C1,–
8.8,0.5,O=C(O)c1ccc(-c2ccccc2)cc1O[C@H]1CC[C@H]2CN[C@H](C(=O)O)C[C@H]2C1,–
111,6.2,COc1ccc(C(=O)O)c(O[C@H]2CC[C@H]3CN[C@H](C(=O)O)C[C@H]3C2)c1,–

# — ChEMBL document CHEMBL2440037, “GluK1 antagonists from 6-(carboxy)phenyl decahydroisoquinoline derivatives. SAR and evaluation of a prodrug strategy for oral efficacy in pain models” (Bioorg Med Chem Lett, 2013)
